Assays:
Rattus norvegicus = assay: Dose normalized AUC in Sprague-Dawley rat at 3 mg/kg, po; format: ADME, organism-based; details: in vivo
Method in brief: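 Catheterized female Sprague-Dawley rats received a single oral dose of 3 mg/kg as a suspension in CMC:water:Tween 80 (0.5:99:0.5). This followed a 48 h wash-out after iv dosing in the same animals.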

[1] = Clearance in Sprague-Dawley rat at 1 mg/kg, iv; format: ADME, organism-based; details: in vivo
Method in brief: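 Female Sprague-Dawley rats with femoral artery and vein catheters received a single iv dose of 1 mg/kg in NMP:PEG200 (30:70). Clearance is the mean ± SD of four animals.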

[2] = Drug level in blood of FVB mouse chamber implant model at 30 mg/kg, po bid for 4 days measured at 16 hrs on day 4; details: read-out: Drug uptake
[3] = Drug level in blood of FVB mouse chamber implant model at 30 mg/kg, po bid for 4 days measured at 2 hrs on day 4; details: read-out: Drug uptake
[4] = Drug level in blood of methylated BSA and complete Freund's adjuvant sensitized Lewis rat antigen-induced arthritis model at 30 mg/kg, po bid for 7 days and measured 2 hrs post dose; format: ADME, organism-based; details: read-out: Drug uptake
Method in brief: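 Lewis rat AIA model, 30 mg/kg po bid. Blood concentration was measured on day 7 at 2 h post dose. Values are the mean of n = 5.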

Compound | AUC/dose (Rattus norvegicus) | clearance [1] | concentration at 16 h [2] | concentration at 2 h [3] | concentration at 2 h [4]
CCc1nn2c(C)cc(C)nc2c1Cc1ccc(CCCN2CCN(C(C)C)CC2)cc1 | 1.1 µmol·h/L | 29 mL/min/kg |  |  | 
CCc1nn2c(C)cc(C)nc2c1Cc1ccc(CCC(O)C2CCNCC2)cc1 (centres undefined) | 0.49 µmol·h/L | 31 mL/min/kg |  |  | 
CCc1nn2c(C)cc(C)nc2c1Cc1ccc(/C=C/CN2CCN(C(C)C)CC2)cc1 | 3.2 µmol·h/L | 12 mL/min/kg |  |  | 
CCc1nn2c(C)cc(C)nc2c1Cc1ccc(/C=C/CN2CCNC(=O)C2)cc1 | 13.6 µmol·h/L | 4 mL/min/kg |  |  | 23 µM
CCc1nn2c(C)cc(C)nc2c1Cc1ccc(/C=C/CN2CCN(C[C@@H](O)CO)CC2)cc1 | 5.1 µmol·h/L | 11 mL/min/kg |  |  | 

Second part, led by results:

AUC/dose (Rattus norvegicus) | clearance [1] | concentration at 16 h [2] | concentration at 2 h [3] | Compound | concentration at 2 h [4]
6.7 µmol·h/L | 6 mL/min/kg | 0.09 µM | 9.03 µM | CCc1nn2c(C)cc(C)nc2c1Cc1ccc(-c2nnc(C3CCNCC3)o2)cc1 | 
1.2 µmol·h/L | 28 mL/min/kg |  |  | CCc1nn2c(C)cc(C)nc2c1Cc1ccc(CCC(=O)N2CCNCC2)cc1 | 
0.53 µmol·h/L | 49 mL/min/kg |  |  | CCc1nn2c(C)cc(C)nc2c1Cc1ccc(CCCC2(O)CCNCC2)cc1 | 

Source: ChEMBL document CHEMBL4177561, “Development of Selective, Orally Active GPR4 Antagonists with Modulatory Effects on Nociception, Inflammation, and Angiogenesis” (J Med Chem, 2017)
